Results published in ChEMBL document CHEMBL1687824, “Overexpression of patA and patB, which encode ABC transporters, is associated with fluoroquinolone resistance in clinical isolates of Streptococcus pneumoniae” (2011).
Converted amounts (≈) assume the structure as drawn.

How the values were obtained:
Format in all cases: functional
Streptococcus pneumoniae [1] = assay: Antibacterial activity against wild type Streptococcus pneumoniae R6 by standardized agar doubling dilution method in presence of 50 uM sodium orthovanadate efflux pump inhibitor
Procedure, shortened: (§1)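 MIC by agar doubling dilution following BSAC guidelines. Strains grown in brain heart infusion broth 24 h at 37°C in 5% CO2. Where an efflux pump inhibitor applies, MIC redetermined with reserpine at 20 μg/ml or sodium orthovanadate at 50 μM. Synergy taken as a fall in MIC of ≥2 dilutions with inhibitor present. Dye resistance defined relative to R6 (both dyes ≥2 dilutions higher).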

Streptococcus pneumoniae [2] = assay: Antibacterial activity against wild type Streptococcus pneumoniae M4 NCTC 7465 type 1 by standardized agar doubling dilution method; procedure, shortened: as §1
Streptococcus pneumoniae [3] = assay: Antibacterial activity against fluoroquinolone-resistant Streptococcus pneumoniae by standardized agar doubling dilution method; procedure, shortened: as §1
Streptococcus pneumoniae [4] = assay: Antibacterial activity against fluoroquinolone-resistant Streptococcus pneumoniae by standardized agar doubling dilution method in presence of 50 uM sodium orthovanadate efflux pump inhibitor; procedure, shortened: as §1
Streptococcus pneumoniae [5] = assay: Antibacterial activity against dye-resistant Streptococcus pneumoniae by standardized agar doubling dilution method in presence of 20 ug/ml reserpine efflux pump inhibitor; procedure, shortened: as §1
Streptococcus pneumoniae [6] = assay: Antibacterial activity against fluoroquinolone, dye-susceptible Streptococcus pneumoniae by standardized agar doubling dilution method in presence of 20 ug/ml reserpine efflux pump inhibitor; procedure, shortened: as §1
Streptococcus pneumoniae [7] = assay: Antibacterial activity against fluoroquinolone, dye-susceptible Streptococcus pneumoniae by standardized agar doubling dilution method in presence of 50 uM sodium orthovanadate efflux pump inhibitor; procedure, shortened: as §1
Streptococcus pneumoniae [8] = assay: Antibacterial activity against Streptococcus pneumoniae M45A overexpressing patA, patB and inactivated patA with single mutation by standardized agar doubling dilution method
Procedure, shortened: (§2)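 MICs were determined by agar doubling dilution following BSAC guidelines, with no efflux inhibitor. Strains were grown in brain heart infusion broth for 24 h at 37°C in 5% CO2. Species identity was confirmed by Gram stain, optochin sensitivity and capsule test. Control strain R6 was tested alongside.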

Streptococcus pneumoniae [9] = assay: Antibacterial activity against fluoroquinolone, dye-resistant Streptococcus pneumoniae M50 overexpressing patA, patB by standardized agar doubling dilution method; procedure, shortened: as §1
Streptococcus pneumoniae [10] = assay: Antibacterial activity against Streptococcus pneumoniae M50B overexpressing patA, patB and inactivated patB with single mutation by standardized agar doubling dilution method; procedure, shortened: as §2
Streptococcus pneumoniae [11] = assay: Antibacterial activity against Streptococcus pneumoniae M310 overexpressing patA, patB and inactivated patB with single mutation by standardized agar doubling dilution method
Procedure, shortened: (§3)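 MICs determined by BSAC standardized agar doubling dilution. Strains were grown in brain heart infusion broth for 24 h at 37°C in 5% CO2. Inhibitor arms had reserpine at 20 μg/ml or sodium orthovanadate at 50 μM in the agar. Mutants were made by transforming magellan2 insertion amplimers into clinical isolates and selecting on spectinomycin 100 mg/liter, with a no-DNA spontaneous-mutation control.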

Streptococcus pneumoniae [12] = assay: Antibacterial activity against fluoroquinolone, dye-resistant Streptococcus pneumoniae M297 overexpressing patA, patB by standardized agar doubling dilution method; procedure, shortened: as §1
Streptococcus pneumoniae [13] = assay: Antibacterial activity against Streptococcus pneumoniae M311B overexpressing patA, patB and inactivated patB with single mutation by standardized agar doubling dilution method; procedure, shortened: as §3
Streptococcus pneumoniae [14] = assay: Antibacterial activity against Streptococcus pneumoniae M306 overexpressing patA, patB and inactivated patB with single mutation by standardized agar doubling dilution method; procedure, shortened: as §3
Streptococcus pneumoniae [15] = assay: Antibacterial activity against fluoroquinolone-resistant Streptococcus pneumoniae M98 FQ-R overexpressing patA, patB by standardized agar doubling dilution method
Procedure, shortened: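 Clinical S. pneumoniae isolates grown in BHI broth 24 h at 37°C in 5% CO2. MICs by agar doubling dilution per BSAC guidelines, alone or with efflux inhibitor reserpine (20 μg/ml) or sodium orthovanadate (50 μM). Synergy defined as ≥2-dilution MIC reduction in presence of inhibitor.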

Streptococcus pneumoniae [16] = assay: Antibacterial activity against Streptococcus pneumoniae M314 overexpressing patA, patB and inactivated patA with single mutation by standardized agar doubling dilution method; procedure, shortened: as §3
Streptococcus pneumoniae [17] = assay: Antibacterial activity against fluoroquinolone-resistant Streptococcus pneumoniae M100 FQ-R overexpressing patA, patB by standardized agar doubling dilution method
Procedure, shortened: (§4)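 MIC by agar doubling dilution per BSAC guidelines; strains pregrown in brain heart infusion broth 24 h, 37°C, 5% CO2. MICs measured alone and with efflux pump inhibitors reserpine (20 μg/ml) or sodium orthovanadate (50 μM); synergy defined as ≥2-dilution MIC reduction in presence of inhibitor.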

Streptococcus pneumoniae [18] = assay: Antibacterial activity against Streptococcus pneumoniae M300 overexpressing patA, patB and inactivated patA with single mutation by standardized agar doubling dilution method; procedure, shortened: as §3
Streptococcus pneumoniae [19] = assay: Antibacterial activity against fluoroquinolone, dye-susceptible Streptococcus pneumoniae M295 S overexpressing patA, patB by standardized agar doubling dilution method; procedure, shortened: as §1
Streptococcus pneumoniae [20] = assay: Antibacterial activity against Streptococcus pneumoniae M87B overexpressing patA, patB and inactivated patB with single mutation by standardized agar doubling dilution method in presence of 20 ug/ml reserpine efflux pump inhibitor
Procedure, shortened: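 MICs were determined by BSAC agar doubling dilution in the presence of reserpine at 20 μg/ml. Strains were grown in BHI broth for 24 h at 37°C in 5% CO2, with R6 as control. Synergy was defined as an MIC drop of ≥2 dilutions with the inhibitor.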

Streptococcus pneumoniae [21] = assay: Antibacterial activity against Streptococcus pneumoniae M304 overexpressing patA, patB and inactivated patA with single mutation by standardized agar doubling dilution method in presence of 20 ug/ml reserpine efflux pump inhibitor; procedure, shortened: as §3
Streptococcus pneumoniae [22] = assay: Antibacterial activity against Streptococcus pneumoniae M311 overexpressing patA, patB and inactivated patA with single mutation by standardized agar doubling dilution method in presence of 20 ug/ml reserpine efflux pump inhibitor; procedure, shortened: as §3
Streptococcus pneumoniae [23] = assay: Antibacterial activity against fluoroquinolone-resistant Streptococcus pneumoniae M100 FQ-R overexpressing patA, patB by standardized agar doubling dilution method in presence of 20 ug/ml reserpine efflux pump inhibitor; procedure, shortened: as §4
Streptococcus pneumoniae [24] = assay: Antibacterial activity against fluoroquinolone, dye-resistant Streptococcus pneumoniae M42 overexpressing patA, patB by standardized agar doubling dilution method in presence of 50 uM sodium orthovanadate efflux pump inhibitor; procedure, shortened: as §1
Streptococcus pneumoniae [25] = assay: Antibacterial activity against Streptococcus pneumoniae M50B overexpressing patA, patB and inactivated patB with single mutation by standardized agar doubling dilution method in presence of 50 uM sodium orthovanadate efflux pump inhibitor
Procedure, shortened: (§5)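 MICs were determined by BSAC agar doubling dilution in the presence of sodium orthovanadate at 50 μM. Cultures were grown in BHI broth for 24 h at 37°C in 5% CO2, with R6 as control. Synergy was defined as an MIC reduction of ≥2 dilutions with the inhibitor present.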

Streptococcus pneumoniae [26] = assay: Antibacterial activity against Streptococcus pneumoniae M310 overexpressing patA, patB and inactivated patB with single mutation by standardized agar doubling dilution method in presence of 50 uM sodium orthovanadate efflux pump inhibitor; procedure, shortened: as §3
Streptococcus pneumoniae [27] = assay: Antibacterial activity against Streptococcus pneumoniae M317 overexpressing patA, patB and inactivated patB with single mutation by standardized agar doubling dilution method in presence of 50 uM sodium orthovanadate efflux pump inhibitor; procedure, shortened: as §5
Streptococcus pneumoniae [28] = assay: Antibacterial activity against fluoroquinolone-resistant Streptococcus pneumoniae M100 FQ-R overexpressing patA, patB by standardized agar doubling dilution method in presence of 50 uM sodium orthovanadate efflux pump inhibitor; procedure, shortened: as §4
Streptococcus pneumoniae [29] = assay: Antibacterial activity against Streptococcus pneumoniae M55B overexpressing patA, patB and inactivated patB with single mutation by standardized agar doubling dilution method in presence of 50 uM sodium orthovanadate efflux pump inhibitor; procedure, shortened: as §5

SMILES | MIC (Streptococcus pneumoniae [1]) [µg/mL] | MIC (Streptococcus pneumoniae [2]) [µg/mL] | MIC90 (Streptococcus pneumoniae [3]) [µg/mL] | MIC90 (Streptococcus pneumoniae [4]) [µg/mL] | MIC90 (Streptococcus pneumoniae [5]) [µg/mL] | MIC90 (Streptococcus pneumoniae [6]) [µg/mL] | MIC90 (Streptococcus pneumoniae [7]) [µg/mL] | MIC (Streptococcus pneumoniae [8]) [µg/mL] | MIC (Streptococcus pneumoniae [9]) [µg/mL] | MIC (Streptococcus pneumoniae [10]) [µg/mL] | MIC (Streptococcus pneumoniae [11]) [µg/mL] | MIC (Streptococcus pneumoniae [12]) [µg/mL] | MIC (Streptococcus pneumoniae [13]) [µg/mL] | MIC (Streptococcus pneumoniae [14]) [µg/mL] | MIC (Streptococcus pneumoniae [15]) [µg/mL] | MIC (Streptococcus pneumoniae [16]) [µg/mL] | MIC (Streptococcus pneumoniae [17]) [µg/mL] | MIC (Streptococcus pneumoniae [18]) [µg/mL] | MIC (Streptococcus pneumoniae [19]) [µg/mL] | MIC (Streptococcus pneumoniae [20]) [µg/mL] | further results
O=C(O)c1cn(C2CC2)c2cc(N3CCNCC3)c(F)cc2c1=O [CIPROFLOXACIN] | 0.1 | 1 (≈ 3.02 µM) | 8 (≈ 24.1 µM) | 2 | 0.5 | 0.5 | 0.5 | 1 (≈ 3.02 µM) | 64 (≈ 193 µM) | 4 (≈ 12.1 µM) | 4 (≈ 12.1 µM) | 8 (≈ 24.1 µM) | 8 (≈ 24.1 µM) | 4 (≈ 12.1 µM) | 32 (≈ 96.6 µM) | 8 (≈ 24.1 µM) | 8 (≈ 24.1 µM) | 2 (≈ 6.04 µM) | 1 (≈ 3.02 µM) | 8 | MIC (Streptococcus pneumoniae [21]): 1 µg/mL; MIC (Streptococcus pneumoniae [22]): 4 µg/mL; MIC (Streptococcus pneumoniae [23]): 2 µg/mL; MIC (Streptococcus pneumoniae [24]): 16 µg/mL; MIC (Streptococcus pneumoniae [25]): 4 µg/mL; MIC (Streptococcus pneumoniae [26]): 2 µg/mL; MIC (Streptococcus pneumoniae [27]): 8 µg/mL; MIC (Streptococcus pneumoniae [28]): 1 µg/mL; MIC (Streptococcus pneumoniae [29]): 2 µg/mL
CC[n+]1c(-c2ccccc2)c2cc(N)ccc2c2ccc(N)cc21.[Br-] [HOMIDIUM BROMIDE] | 0.1 | 2 | 2 | 0.5 | 0.5 | 0.25 | 0.25 | 0.5 | 4 | 0.5 | 16 | 8 | 0.5 | 0.25 | 4 | 0.5 | 4 | 0.5 | 2 | 0.5 | MIC (Streptococcus pneumoniae [5]): 0.5 µg/mL; MIC (Streptococcus pneumoniae [21]): 0.5 µg/mL; MIC (Streptococcus pneumoniae [22]): 0.5 µg/mL; MIC (Streptococcus pneumoniae [23]): 0.25 µg/mL; MIC (Streptococcus pneumoniae [24]): 1 µg/mL; MIC (Streptococcus pneumoniae [25]): 0.5 µg/mL; MIC (Streptococcus pneumoniae [26]): 8 µg/mL; MIC (Streptococcus pneumoniae [27]): 0.5 µg/mL; MIC (Streptococcus pneumoniae [28]): 1 µg/mL; MIC (Streptococcus pneumoniae [29]): 0.5 µg/mL
